# Assay results from article PMC4321732 (Structure (London, England : 1993), 2015).
# *1 amine or outer side, *2 acyl side, *3 side chain or, on linkers, in order; H or OH if unused. Where no end group is shown, it is not given here. [ ]: non-standard residue; d: D form. KCme2 = N-dimethylated aminoethylcysteine, CN(C)CCSC[C@H](N[*:1])C(=O)[*:2]; Me2 = dimethyl group on the Lys side-chain amine
# Tests used:
# 53BP1 TTD [1] = molecular target: T1, 53BP1 TTD (Homo sapiens, UniProt Q12888); assay: NMR titration; format: binding; conditions: 1H,15N HSQC, 298 K; for effect of glycine mutation on CSPs in 15N-labeled TTD: 0.1–0.2 mM TTD, glycine mutants of p53KC370me2 peptide
# T1 sequence (Q12888 1484-1603): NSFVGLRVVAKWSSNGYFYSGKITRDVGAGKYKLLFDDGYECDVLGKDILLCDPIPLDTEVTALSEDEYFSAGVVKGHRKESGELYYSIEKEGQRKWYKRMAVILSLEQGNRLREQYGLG
# 53BP1 TTD [2] = molecular target: T1, 53BP1 TTD; conditions: monomeric TTD; ref Roy et al., 2010; cited from earlier work
# 53BP1 TTD [3] = molecular target: T1, 53BP1 TTD; assay: NMR solution structure of TTD-peptide complex; conditions: 298 K, 25 mM sodium phosphate pH 7.5
# Summary of the method: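 Complexes of the 53BP1 tandem Tudor domain with dimethylated p53 peptides (residues 363–377 or 376–387) recorded on a 700 MHz cryoprobe in 90% H2O/10% D2O or 100% D2O with 1.5 mM NaN3. Samples were 2 mM 13C/15N-TTD with 6 mM unlabeled peptide, or 2 mM labeled dimethyllysine-analog peptide with 5 mM TTD. Intermolecular NOEs came from filtered 13C-edited NOESY-HSQC.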
# GST-tagged 53BP1 TTD = assay: Peptide microarray; format: binding, human; conditions: normalized mean intensities of four arrays
# 53BP1 TTD [4] = molecular target: T1, 53BP1 TTD; assay: Overall preference of 53BP1 TTD from peptide library, fluorescence and NMR; format: binding; conditions: overall conclusion from library, fluorescence and NMR results
# CL-TTD = CL-TTD (Homo sapiens, UniProt Q12888, C1525A/C1535A); assay: NMR titration; format: binding; conditions: 1H,15N HSQC, 298 K, 0.1–0.2 mM CL-TTD
# Chain of CL-TTD (Q12888 1481-1603 C1525A/C1535A): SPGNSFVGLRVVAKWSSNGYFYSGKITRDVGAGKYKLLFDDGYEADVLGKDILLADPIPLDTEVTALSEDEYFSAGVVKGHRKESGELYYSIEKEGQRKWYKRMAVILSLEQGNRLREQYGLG
substance,measurement,setting,value
p53L369GKC370me2: p53KC370me2 peptide with L369 substituted with glycine (GHMRAHSSHGCSKKGQST; not fully specified (residue 11)),effect of glycine mutation on CSPs in 15N-labeled TTD,53BP1 TTD [1],Alterations in CSPs
p53KC370me2K372G: p53KC370me2 peptide with K372 substituted with glycine (GHMRAHSSHLCSGKGQST; not fully specified (residue 11)),effect of glycine mutation on CSPs in 15N-labeled TTD,53BP1 TTD [1],caused the same CSPs as the wild type p53KC382me2 peptide
p53H368GKC370me2: p53KC370me2 peptide with H368 substituted with glycine (GHMRAHSSGLCSKKGQST; not fully specified (residue 11)),effect of glycine mutation on CSPs in 15N-labeled TTD,53BP1 TTD [1],Alterations in CSPs
p53KC370me2K373G: p53KC370me2 peptide with K373 substituted with glycine (GHMRAHSSHLCSKGGQST; not fully specified (residue 11)),effect of glycine mutation on CSPs in 15N-labeled TTD,53BP1 TTD [1],caused the same CSPs as the wild type p53KC382me2 peptide
"p53K370me2: p53K370me2 (residues 363–377) peptide, chemically synthesized (RAHSSHLK(Me2)SKKGQST)",site of dimethyllysine indicated by pattern of CSPs,53BP1 TTD [1],fully consistent with K370me2 occupying the aromatic cage
same,Kd,53BP1 TTD [2],20 µM
same,protein-peptide interface area in NMR ensemble,53BP1 TTD [3],707 ± 43 Å^2
p53H365GKC370me2: p53KC370me2 peptide with H365 substituted with glycine (GHMRAGSSHL[KCme2]SKKGQST),effect of glycine mutation on CSPs in 15N-labeled TTD,53BP1 TTD [1],Alterations in CSPs
"p53K382me2: p53K382me2 (residues 376–387) peptide, chemically synthesized (STSRHKK(Me2)LMFKT)",binding in peptide library screen,GST-tagged 53BP1 TTD,recognized primarily
same,preference of 53BP1 TTD module,53BP1 TTD [4],strong preference
same,Kd,53BP1 TTD [2],0.9 µM
same,chemical shift / resonance intensity changes in 15N-labelled CL-TTD,CL-TTD,substantial chemical shift changes
same,protein-peptide interface area in NMR ensemble,53BP1 TTD [3],678 ± 60 Å^2
